Results taken from ChEMBL document CHEMBL1155452, “Oncocin (VDKPPYLPRPRPPRRIYNR-NH2): a novel antibacterial peptide optimized against gram-negative human pathogens” (J Med Chem, 2010).

How the values were obtained:
[1] = Stability in 25% mouse serum assessed as compound remaining at 75 ug/ml after 2 hrs by MALDI-TOF-MS analysis; format: ADME, cell-free; conditions: read-out: Stability
Procedure, shortened: (§1)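 Peptide at 75 μg/mL final in pooled mouse serum (undiluted or 25% v:v aqueous), 37 °C. Triplicate aliquots taken at 0, 30, 60, 120 and 240 min and precipitated with 3% TCA on ice for 10 min. Supernatant neutralized with NaOH and analysed by RP-HPLC on C18 with TFA-containing gradient. Amounts expressed relative to 0 min; metabolites identified by MALDI-TOF-MS.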

[2] = Drug uptake in Escherichia coli BL21 AI assessed as intracellular localization at 30 ug/ml after 20 mins by confocal fluorescence microscopy; format: ADME, cell-based; conditions: escherichia coli bl21, 20 min; in the assay text read “30 uM” for “30 ug/ml”
Procedure, shortened: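 E. coli BL21 AI overnight culture diluted to 1.5 × 10^7 cells/mL in 1% TSB. 5(6)-Carboxyfluorescein N-terminally labelled peptide added at 30 μmol/L final, with 60-fold molar excess of TAMRA to quench extracellular fluorescence. Imaged at room temperature at 20 and 50 min by confocal laser scanning microscopy (488 nm excitation), with phase contrast.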

[3] = Stability in 25% mouse serum assessed as half life at 75 ug/ml by MALDI-TOF-MS analysis; format: ADME, cell-free; procedure, shortened: as §1
[4] = test system: Stenotrophomonas; test: Antimicrobial activity against Stenotrophomonas ICB 7569 after 20 hrs by broth microdilution method; format: functional; conditions: ICB 7569, 20 h
Procedure, shortened: (§2)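 Pathogens grown overnight on Columbia agar. Colonies suspended in 0.9% saline to OD 0.1, diluted 1:300 in 1% TSB, final (1-2) × 10^5 cfu/well. Peptides 2-fold serially diluted in 1% TSB from 128 to typically 0.5 μg/mL. Incubation at 37 °C; A595 read after 20 ± 2 h. MIC is the lowest concentration with absorbance not above medium only. Triplicate.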

[5] = test system: Stenotrophomonas; test: Antimicrobial activity against Stenotrophomonas ICB 308054 after 20 hrs by broth microdilution method; format: functional; conditions: ICB 308054, 20 h; procedure, shortened: as §2
[6] = test system: Enterobacter cloacae; test: Antimicrobial activity against Enterobacter cloacae Ha185 after 20 hrs by broth microdilution method; format: functional; conditions: Ha185, 20 h
Procedure, shortened: (§3)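 Pathogenic strains grown overnight on Columbia agar, colonies suspended in 0.9% saline to OD 0.1, diluted 1:300 in 1% TSB; final (1-2) × 10^5 cfu/well. Peptides 2-fold serially diluted in 1% TSB from 128 μg/mL, typically to 0.5 μg/mL. Incubated 37 °C, absorbance at 595 nm after 20 ± 2 h, in triplicate; MIC = lowest concentration with absorbance not exceeding medium only.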

[7] = Toxicity in human erythrocytes assessed as hemolytic activity at 600 ug/ml after 1 hr; format: cell-based; conditions: erythrocyte
Procedure, shortened: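 Peptides 2-fold serially diluted from 600 to 5 μg/mL in PBS (pH 7.4), mixed 1:1 with 2% washed human erythrocytes in PBS, 37 °C for 1 h. After centrifugation at 1000g, supernatant A405 read. Triton X-100 0.1% as positive control, PBS as negative control.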

[8] = test system: Klebsiella pneumoniae; test: Antimicrobial activity against Klebsiella pneumoniae 57 USA after 20 hrs by broth microdilution method; format: functional; procedure, shortened: as §2
[9] = test system: Enterobacter cloacae; test: Antimicrobial activity against Enterobacter cloacae Ha89 after 20 hrs by broth microdilution method; format: functional; conditions: Ha89, 20 h; procedure, shortened: as §2
[10] = test system: Acinetobacter baumannii; test: Antimicrobial activity against Acinetobacter baumannii ICB 14072 after 20 hrs by broth microdilution method; format: functional; conditions: ICB 14072, 20 h; procedure, shortened: as §2
[11] = test system: Escherichia coli; test: Antimicrobial activity against Escherichia coli 70419002 after 20 hrs by broth microdilution method; format: functional; conditions: Escherichia coli, 70419002, 20 h; procedure, shortened: as §2
[12] = test system: Micrococcus luteus; test: Antibacterial activity against Micrococcus luteus ATCC 10240 after 20 hrs by broth microdilution assay; format: functional; conditions: ATCC 10240, 20 h
Procedure, shortened: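 Nutrient-broth overnight cultures diluted in 1% TSB; E. coli BL21AI 7.5 × 10^5 cells/well, M. luteus ATCC 10240 2 × 10^6 cells/well. Peptides serially 2-fold diluted in 1% TSB from 128 to typically 0.5 μg/mL. Incubation at 37 °C; A595 read after 20 ± 2 h. MIC is the lowest concentration with absorbance not above medium only. Triplicate.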

[13] = test system: Escherichia coli; test: Antimicrobial activity against Escherichia coli Neumann after 20 hrs by broth microdilution method; format: functional; procedure, shortened: as §2
[14] = test system: Pseudomonas aeruginosa; test: Antimicrobial activity against Pseudomonas aeruginosa ATCC 27853 after 20 hrs by broth microdilution method; format: functional; conditions: ATCC 27853, 20 h; procedure, shortened: as §3
[15] = test system: Pseudomonas aeruginosa; test: Antimicrobial activity against Pseudomonas aeruginosa Walter after 20 hrs by broth microdilution method; format: functional; procedure, shortened: as §3
[16] = test system: Pseudomonas aeruginosa; test: Antimicrobial activity against Pseudomonas aeruginosa 70108001 after 20 hrs by broth microdilution method; format: functional; conditions: Pseudomonas aeruginosa, 70108001, 20 h; procedure, shortened: as §3
[17] = test system: Acinetobacter baumannii; test: Antimicrobial activity against Acinetobacter baumannii ICB 14073 after 20 hrs by broth microdilution method; format: functional; conditions: ICB 14073, 20 h; procedure, shortened: as §2
[18] = test system: HeLa; test: Cytotoxicity against human HeLa cells at 600 ug/ml after 24 hrs by MTT assay; format: cell-based
Procedure, shortened: (§4)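 HeLa (1.5 × 10^4/well, seeded overnight) or SH-SY5Y (2 × 10^4/well, differentiated 5 days with 10 μM trans-retinoic acid) in DMEM/Ham's F-12 with 5% or 15% FBS. Peptide added at 600 μg/mL for 24 h at 37 °C, 5% CO2. MTT 0.5 mg/mL for 4 h, then SDS/HCl for 16 h; A590 read against 650 nm. Normalized to PBS (100%); DMSO 12% as positive control.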

[19] = test system: Enterobacter cloacae; test: Antimicrobial activity against Enterobacter cloacae Ha088 after 20 hrs by broth microdilution method; format: functional; conditions: Ha088, 20 h; procedure, shortened: as §2
[20] = test system: Serum; test: Stability in 25% mouse serum assessed as peptide-12 level at 75 ug/ml after 30 mins by MALDI-TOF-MS analysis; format: ADME, cell-free; conditions: 0.5 h; procedure, shortened: as §1
[21] = test system: SH-SY5Y; test: Cytotoxicity against human SH-SY5Y cells at 600 ug/ml after 24 hrs by MTT assay; format: cell-based; procedure, shortened: as §4
[22] = test system: Pseudomonas aeruginosa; test: Antimicrobial activity against Pseudomonas aeruginosa PAO1 after 20 hrs by broth microdilution method; format: functional; conditions: PAO1, 20 h; procedure, shortened: as §3
[23] = test system: Escherichia coli; test: Antimicrobial activity against Escherichia coli 70329001 after 20 hrs by broth microdilution method; format: functional; conditions: Escherichia coli, 70329001, 20 h; procedure, shortened: as §2
[24] = test system: Klebsiella pneumoniae; test: Antimicrobial activity against Klebsiella pneumoniae DSM 681 after 20 hrs by broth microdilution method; format: functional; conditions: DSM 681, 20 h; procedure, shortened: as §2
[25] = test system: Pseudomonas aeruginosa; test: Antimicrobial activity against Pseudomonas aeruginosa DSM 3227 after 20 hrs by broth microdilution method; format: functional; conditions: DSM 3227, 20 h; procedure, shortened: as §3
[26] = test system: Klebsiella pneumoniae; test: Antimicrobial activity against Klebsiella pneumoniae 63 after 20 hrs by broth microdilution method; format: functional; conditions: Klebsiella pneumoniae, 63, 20 h; procedure, shortened: as §3
[27] = test system: Serum; test: Stability in 25% mouse serum assessed as peptide-12 level at 75 ug/ml after 2 hrs by MALDI-TOF-MS analysis; format: ADME, cell-free; procedure, shortened: as §1
[28] = test system: Acinetobacter baumannii; test: Antimicrobial activity against Acinetobacter baumannii M17 after 20 hrs by broth microdilution method; format: functional; conditions: M17, 20 h; procedure, shortened: as §2
[29] = test system: Klebsiella pneumoniae; test: Antimicrobial activity against Klebsiella pneumoniae ATCC 27799 after 20 hrs by broth microdilution method; format: functional; conditions: ATCC 27799, 20 h; procedure, shortened: as §3

Substance: H-VDKPPYLPRPRPPRRIYNR-NH2 [ONCOCIN]
- remaining at 2 h, 75 ug/ml [1]: 60%
- Activity [2]: Active
- half-life at 75 ug/ml [3]: 1.17 h
- MIC [4]: 8 mg/L
- MIC [5]: 32 mg/L
- MIC [6]: 0.5 mg/L
- Activity [7]: Non-toxic
- MIC [8]: 0.25 mg/L
- MIC [9]: 0.25 mg/L
- MIC [10]: 1 mg/L
- MIC [11]: 8 mg/L
- MIC [12]: 8 mg/L
- MIC [13]: 2 mg/L
- MIC [14]: 4 mg/L
- MIC [15]: 8 mg/L
- MIC [16]: 4 mg/L
- MIC [17]: 2 mg/L
- Activity [18]: Non-toxic
- MIC [19]: 0.125 mg/L
- Activity [20]: 10%
- Activity [21]: Non-toxic
- MIC [22]: 2 mg/L
- MIC [23]: 1 mg/L
- MIC [24]: 0.25 mg/L
- MIC [25]: 4 mg/L
- MIC [26]: 8 mg/L
- Activity [27]: 20%
- MIC [28]: 1 mg/L
- MIC [29]: 1 mg/L
